For ten compounds, Activity and IC50 results are on record in ChEMBL document CHEMBL1140608 (J Med Chem, 2007).

Structures are written as SMILES.

The target of data set [1] is T1, ATP-dependent translocase ABCB1 (Homo sapiens, UniProt P08183). The data set is described as follows: Inhibition of human Pgp in anthracycline-resistant K562 cells assessed as drug level causing maximal increase in nuclear concentration of pirarubicin relative to control. The format is cell-based. In short, it runs like this:
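Anthracycline-resistant erythroleukemia K562 cells were incubated with pirarubicin, and its uptake was followed by continuous spectrofluorometry (λex 480 nm, λem 590 nm). R is the fractional increase in nuclear pirarubicin with inhibitor: 0 without inhibitor, 1 when it equals sensitive cells. Rmax is the maximal achievable increase. [I]0.5 is the inhibitor concentration giving R = 0.5.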

Data set [2] has as its target T1, ATP-dependent translocase ABCB1. The data set is described as follows: Inhibition of human Pgp in anthracycline-resistant K562 cells assessed as drug level causing half maximal increase in nuclear concentration of pirarubicin. Particulars: read-out: Activity. In kind it is cell-based.

T1 sequence (P08183 whole entry): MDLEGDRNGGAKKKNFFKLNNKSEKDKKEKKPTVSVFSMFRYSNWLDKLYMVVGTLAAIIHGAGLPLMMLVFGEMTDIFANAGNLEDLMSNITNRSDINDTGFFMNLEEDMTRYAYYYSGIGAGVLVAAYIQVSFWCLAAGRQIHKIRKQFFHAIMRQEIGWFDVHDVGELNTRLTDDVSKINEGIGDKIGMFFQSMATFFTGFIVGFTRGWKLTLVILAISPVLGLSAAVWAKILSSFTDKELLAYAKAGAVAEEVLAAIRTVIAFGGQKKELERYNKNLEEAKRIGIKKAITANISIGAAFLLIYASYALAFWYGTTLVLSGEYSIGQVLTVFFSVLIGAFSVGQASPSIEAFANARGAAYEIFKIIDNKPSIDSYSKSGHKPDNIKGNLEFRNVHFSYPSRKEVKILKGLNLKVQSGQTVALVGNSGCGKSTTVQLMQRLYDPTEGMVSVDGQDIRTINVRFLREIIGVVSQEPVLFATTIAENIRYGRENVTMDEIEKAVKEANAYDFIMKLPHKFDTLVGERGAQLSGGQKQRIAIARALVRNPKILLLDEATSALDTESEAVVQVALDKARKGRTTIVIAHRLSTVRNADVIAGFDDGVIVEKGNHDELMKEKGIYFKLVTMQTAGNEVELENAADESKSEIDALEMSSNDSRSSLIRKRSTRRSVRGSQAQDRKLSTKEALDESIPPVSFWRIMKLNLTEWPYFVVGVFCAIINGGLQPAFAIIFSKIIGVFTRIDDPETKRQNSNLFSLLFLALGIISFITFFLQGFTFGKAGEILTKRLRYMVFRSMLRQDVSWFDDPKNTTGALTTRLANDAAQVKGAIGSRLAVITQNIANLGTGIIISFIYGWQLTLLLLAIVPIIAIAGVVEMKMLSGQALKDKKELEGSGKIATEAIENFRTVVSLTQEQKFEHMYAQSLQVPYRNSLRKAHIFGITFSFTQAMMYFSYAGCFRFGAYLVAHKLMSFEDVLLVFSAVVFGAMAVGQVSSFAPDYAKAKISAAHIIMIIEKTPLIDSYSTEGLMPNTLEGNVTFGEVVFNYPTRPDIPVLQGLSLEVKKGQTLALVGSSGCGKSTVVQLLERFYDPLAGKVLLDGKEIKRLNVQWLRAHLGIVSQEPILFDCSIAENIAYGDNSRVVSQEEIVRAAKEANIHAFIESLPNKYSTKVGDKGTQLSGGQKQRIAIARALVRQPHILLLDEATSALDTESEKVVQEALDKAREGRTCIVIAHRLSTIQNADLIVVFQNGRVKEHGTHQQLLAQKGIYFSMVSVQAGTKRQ

Turning to `COc1cc(/C=C/C(=O)OCCCN(C)CCCOC(=O)c2cc(OC)c(OC)c(OC)c2)cc(OC)c1OC`, the Activity in data set [1] is 0.9. Further, in data set [2], the IC50 was determined as 600 nM.

Consider `COc1cc(C(=O)OCCCN(C)CCCOC(=O)c2c3ccccc3cc3ccccc23)cc(OC)c1OC`, for which the Activity in data set [1] came to 0.71. The IC50 in data set [2] turned out to be 280 nM.

Take `COc1cc(/C=C/C(=O)OC2CCC(N(C)C3CCC(OC(=O)c4cc(OC)c(OC)c(OC)c4)CC3)CC2)cc(OC)c1OC` (cis isomer): the Activity in data set [1] is listed as 0.8. Also, the IC50 in data set [2] stood at 30 nM.

For `COc1cc(/C=C/C(=O)OC2CCC(N(C)C3CCC(OC(=O)c4cc(OC)c(OC)c(OC)c4)CC3)CC2)cc(OC)c1OC` (mixture of isomers; cis), in data set [1], the Activity is 0.85. For the same compound, in data set [2], the IC50 was 90 nM.

As for `COc1cc(C(=O)OC2CCC(N(C)C3CCC(OC(=O)c4c5ccccc5cc5ccccc45)CC3)CC2)cc(OC)c1OC` (mixture of isomers; cis), the Activity in data set [1] was determined as 0.95. In addition, the IC50 in data set [2] is 300 nM.

On to `COc1cc(/C=C/C(=O)OC2CCC(N(C)C3CCC(OC(=O)c4cc(OC)c(OC)c(OC)c4)CC3)CC2)cc(OC)c1OC` (mixture of isomers; trans), for which the Activity in data set [1] was 0.98. Further, in data set [2], the IC50 is 10 nM.

As to `COc1cc(C(=O)OC2CCC(N(C)C3CCC(OC(=O)c4c5ccccc5cc5ccccc45)CC3)CC2)cc(OC)c1OC` (mixture of isomers; trans), the Activity in data set [1] is given as 0.78. For the same compound, the IC50 in data set [2] is 160 nM.

`COc1cc(/C=C/C(=O)OC2CCC(N(C)C3CCC(OC(=O)c4cc(OC)c(OC)c(OC)c4)CC3)CC2)cc(OC)c1OC` (stereo in doubt): the Activity in data set [1] was determined as 0.81. Besides, the IC50 in data set [2] turned out to be 320 nM.

Take `COc1cc(C(=O)OC2CCC(N(C)C3CCC(OC(=O)c4c5ccccc5cc5ccccc45)CC3)CC2)cc(OC)c1OC` (stereo in doubt): the Activity in data set [1] was 0.79. Further, in data set [2], the IC50 was 180 nM.

Regarding `COc1cc(C(=O)OC2CCC(N(C)C3CCC(OC(=O)c4c5ccccc5cc5ccccc45)CC3)CC2)cc(OC)c1OC` (trans isomer), the Activity in data set [1] was 0.88. In data set [2], the IC50 was found to be 300 nM.
